test system: Semliki Forest virus; test: In vivo antiviral protection against lethal Forest virus (SFV) infection at dosage of 200 mg/kg tested in 12 mice; assay type: functional
Method in brief: (§1)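 Female Swiss Webster mice, about 20 g, in groups of 12. Compound or placebo was dissolved in 2% aqueous sodium bicarbonate and given intraperitoneally 24 and 18 h before a lethal SFV challenge (10 LD50, pretitrated in mice). Treatment lasted 1 day. Survival was followed for 21 days, and survivor numbers were compared with placebo by two-tailed Fisher exact test.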

SMILES	Activity
CCCCCn1c(S)nc2c(O)nc(N)nc21	8
Nc1nc(O)c2ncn(C3CCCC3)c2n1	0
CCCCCn1c(Br)nc2c(O)nc(N)nc21	8
CCCn1cnc2c(O)nc(N)nc21	2
CCCCn1cnc2c(O)nc(N)nc21	10
CCCCCCn1c(=O)n(C)c2c(O)nc(N)nc21	11
CCCCCCCCn1cnc2c(O)nc(N)nc21	1
CCCCCCn1c(S)nc2c(O)nc(N)nc21	1
Nc1nc(O)c2ncn(C3CCCCC3)c2n1	0
CCCCCCn1c(Br)nc2c(O)nc(N)nc21	4
CCCCn1c(Br)nc2c(O)nc(N)nc21	6
CCCCCn1cnc2c(O)nc(N)nc21	8
CCCCCCCCn1c(Br)nc2c(O)nc(N)nc21	3
CCCCCCCn1c(Br)nc2c(O)nc(N)nc21	1
CCCCCCn1cnc2c(O)nc(N)nc21	12
CCn1cnc2c(O)nc(N)nc21	1

test system: Semliki Forest virus; test: In vivo antiviral protection against lethal Forest virus (SFV) infection at dosage of 100 mg/kg tested in 12 mice; assay type: functional; method in brief: as §1

SMILES	Activity
Nc1nc(O)c2ncn(CCCCCCO)c2n1	2
C[C@]1(CO)OC(n2c(=O)sc3c(O)nc(N)nc32)[C@H](O)[C@@H]1O (some centres not stated)	11
CCCCCCn1c(CC)nc2c(O)nc(N)nc21	3
CCCCCCn1c(O)nc2c(O)nc(N)nc21	1
N#CCCCCCn1cnc2c(O)nc(N)nc21	5
C=CCSc1nc2c(O)nc(N)nc2n1CCCCCC	6
CCCCCCn1c(Cl)nc2c(O)nc(N)nc21	7
C=CCn1c(=S)n(CCCCCC)c2nc(N)nc(O)c21	8
CCCCCCn1c(S)nc2c(S)nc(N)nc21	0
CCCCCCn1c(C)nc2c(O)nc(N)nc21	0
Nc1nc(O)c2nc(Br)n(CCCCCCO)c2n1	2
